According to ChEMBL document CHEMBL1143425, “Paradoxical growth effect of caspofungin observed on biofilms and planktonic cells of five different Candida species” (2007):
≈ marks a conversion by molar mass, not a printed value. Calls of active or inactive are those of the source.

Key:
Candida orthopsilosis [1] = test: Antimicrobial activity against Candida orthopsilosis BR-A36 grown as planktonic cell after 48 hrs by XTT reduction assay; assay type: functional; conditions: Lodderomyces orthopsilosis
Summary of the method: (§1)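 Planktonic cells were tested by CLSI M27-A2 broth microdilution with caspofungin in water, incubated 48 h. XTT-menadione was added to each well, plates were held 1 h at 35°C in the dark and centrifuged, and supernatant absorbance was read at 490 nm. MIC was defined as 50% decrease in metabolic activity versus drug-free control. PG was defined as ≥20% of control activity at concentrations above MIC.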

Candida parapsilosis [2] = test: Antimicrobial activity against Candida parapsilosis BR-A27 grown as planktonic cell assessed as paradoxical growth after 48 hrs by XTT reduction assay; assay type: functional, organism-based
Summary of the method: (§2)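 Planktonic broth microdilution followed CLSI M27-A2, with caspofungin dissolved in water. After 48 h, XTT-menadione was added to each well and plates were incubated 1 h at 35°C in the dark. Cells were pelleted by centrifugation and the supernatant was read at 490 nm. MIC was the lowest concentration giving a 50% drop in metabolic activity versus the drug-free control. PG was ≥20% of drug-free activity above the MIC.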

Candida metapsilosis [3] = test: Antimicrobial activity against Candida metapsilosis BR-A42 grown as biofilm after 48 hrs by XTT reduction assay; assay type: functional; conditions: Lodderomyces metapsilosis
Summary of the method: (§3)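 Sabouraud-grown cells were shaken overnight (18 h, 120 rpm, 35°C) in RPMI 1640 with MOPS at pH 7.0, then washed and set at ~1 × 10^7 cells/ml. Attachment lasted 1.5 h at 37°C, and growth ran 24 h before challenge. Caspofungin was added in RPMI at 2–1,024 μg/ml (10 doublings) for 48 h at 35°C with shaking. XTT-menadione was read at 490 nm after 1 h at 35°C in the dark, with blank wells subtracted. MIC was taken as 50% reduction versus drug-free wells, and PG as >50% of control above MIC. Assays were run in duplicate.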

Candida parapsilosis [4] = test: Antimicrobial activity against Candida parapsilosis 22019 grown as planktonic cell assessed as paradoxical growth after 48 hrs by XTT reduction assay; assay type: functional; summary of the method: as §2
Candida orthopsilosis [5] = test: Antimicrobial activity against Candida orthopsilosis BR-A35 grown as planktonic cell after 48 hrs by XTT reduction assay; assay type: functional; conditions: Lodderomyces orthopsilosis; summary of the method: as §1
Candida orthopsilosis [6] = test: Antimicrobial activity against Candida orthopsilosis BR-A33 grown as biofilm after 48 hrs by XTT reduction assay; assay type: functional; conditions: Lodderomyces orthopsilosis
Summary of the method: (§4)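 Isolates were grown on Sabouraud agar (30°C, 24 h), then overnight in RPMI 1640 with MOPS, pH 7.0, at 35°C with shaking. Cells were washed and set to ~1 × 10^7 cells/ml, attached 1.5 h at 37°C, and grown 24 h. Biofilms were then exposed to caspofungin in 10 twofold dilutions (2–1,024 μg/ml) for 48 h at 35°C with shaking. Read-out was XTT-menadione, 1 h, 35°C, dark, A490, cell-free blank subtracted. MIC was the 50% drop in activity versus drug-free control. Tested in duplicate.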

Candida tropicalis [7] = test: Antimicrobial activity against Candida tropicalis BR-A9 grown as planktonic cell assessed as concentration producing paradoxical growth after 48 hrs by XTT reduction assay; assay type: functional; summary of the method: as §2
Candida orthopsilosis [8] = test: Antimicrobial activity against Candida orthopsilosis BR-A37 grown as planktonic cell after 48 hrs by XTT reduction assay; assay type: functional; conditions: Lodderomyces orthopsilosis
Summary of the method: (§5)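 Planktonic broth microdilution followed CLSI M27-A2, with caspofungin dissolved in water. After 48 h, XTT-menadione was added to the wells and plates were kept 1 h at 35°C in the dark. Plates were then centrifuged and supernatant A490 was read. MIC was the lowest concentration giving a 50% decrease in metabolic activity versus drug-free control. Paradoxical growth was defined as ≥20% of control activity above the MIC.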

Candida tropicalis [9] = test: Antimicrobial activity against Candida tropicalis BR-A14 grown as planktonic cell assessed as concentration producing paradoxical growth after 48 hrs by XTT reduction assay; assay type: functional; summary of the method: as §2
Candida metapsilosis [10] = test: Effect on morphology in Candida metapsilosis grown as biofilm assessed as rounding and clumping at 16 ug/ml after 48 hrs; assay type: functional, organism-based
Summary of the method: (§6)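 Biofilms formed in RPMI 1640 wells were exposed to caspofungin for 48 h and compared with drug-free control wells. Wells were examined in the plate under an inverted light microscope at ×200 and photographed.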

Candida orthopsilosis [11] = test: Antimicrobial activity against Candida orthopsilosis BR-A34 grown as biofilm assessed as concentration producing paradoxical growth after 48 hrs by XTT reduction assay; assay type: functional; summary of the method: as §3
Candida parapsilosis [12] = test: Antimicrobial activity against Candida parapsilosis BR-A29 grown as biofilm assessed as concentration producing paradoxical growth after 48 hrs by XTT reduction assay; assay type: functional
Summary of the method: (§7)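 Clinical isolates were grown overnight (18 h, 35°C, 120 rpm) in RPMI 1640 with MOPS, pH 7.0, then washed and set to ~1 × 10^7 cells/ml. Cells attached for 1.5 h at 37°C, 75 rpm, then biofilms grew 24 h. Caspofungin was given as doubling dilutions of 2–1,024 μg/ml for 48 h at 35°C, 75 rpm. Read-out was XTT-menadione in PBS, 1 h at 35°C in the dark, A490, cell-free blank subtracted. MIC was a 50% drop in activity versus drug-free; PG was >50% of control above MIC. Run in duplicate.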

Candida tropicalis [13] = test: Effect on morphology in Candida tropicalis grown as biofilm assessed as rounding and clumping at 8 ug/ml after 48 hrs; assay type: functional, organism-based
Summary of the method: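 Overnight RPMI 1640 cultures (MOPS, pH 7.0) were washed and set to about 1 × 10^7 cells/ml, then attached to polystyrene wells for 1.5 h at 37°C at 75 rpm. After 24 h biofilm growth, wells were washed and given doubling caspofungin dilutions (2–1,024 μg/ml in RPMI) for 48 h at 35°C at 75 rpm. Biofilms were viewed in situ by inverted light microscopy at ×200 alongside drug-free wells.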

Candida metapsilosis [14] = test: Antimicrobial activity against Candida metapsilosis BR-A41 grown as planktonic cell after 48 hrs by XTT reduction assay; assay type: functional; conditions: Lodderomyces metapsilosis; summary of the method: as §1
Candida parapsilosis [15] = test: Antimicrobial activity against Candida parapsilosis BR-A25 grown as biofilm after 48 hrs by XTT reduction assay; assay type: functional; conditions: Lodderomyces parapsilosis; summary of the method: as §4
Candida albicans = test: Effect on morphology in Candida albicans grown as biofilm assessed as rounding and clumping at 32 ug/ml after 48 hrs; assay type: functional, organism-based; summary of the method: as §6
Candida parapsilosis [16] = test: Antimicrobial activity against Candida parapsilosis BR-A30 grown as planktonic cell assessed as paradoxical growth after 48 hrs by XTT reduction assay; assay type: functional, organism-based; summary of the method: as §2
Candida orthopsilosis [17] = test: Antimicrobial activity against Candida orthopsilosis BR-A33 grown as biofilm assessed as concentration producing paradoxical growth after 48 hrs by XTT reduction assay; assay type: functional; summary of the method: as §3
Candida parapsilosis [18] = test: Antimicrobial activity against Candida parapsilosis BR-A26 grown as biofilm assessed as paradoxical growth after 48 hrs by XTT reduction assay; assay type: functional, organism-based; summary of the method: as §7
Candida parapsilosis [19] = test: Antimicrobial activity against Candida parapsilosis 22019 grown as planktonic cell after 48 hrs by XTT reduction assay; assay type: functional; conditions: Lodderomyces parapsilosis, 22019, 48 h; summary of the method: as §5
Candida metapsilosis [20] = test: Antimicrobial activity against Candida metapsilosis BR-A44 grown as biofilm after 48 hrs by XTT reduction assay; assay type: functional; conditions: Lodderomyces metapsilosis; summary of the method: as §3
Candida metapsilosis [21] = test: Antimicrobial activity against Candida metapsilosis BR-A43 grown as planktonic cell assessed as paradoxical growth after 48 hrs by XTT reduction assay; assay type: functional, organism-based; summary of the method: as §1
Candida metapsilosis [22] = test: Antimicrobial activity against Candida metapsilosis BR-A41 grown as biofilm assessed as concentration producing paradoxical growth after 48 hrs by XTT reduction assay; assay type: functional; summary of the method: as §3
Candida orthopsilosis [23] = test: Antimicrobial activity against Candida orthopsilosis BR-A35 grown as biofilm after 48 hrs by XTT reduction assay; assay type: functional; conditions: Lodderomyces orthopsilosis; summary of the method: as §4

## CC[C@H](C)C[C@H](C)CCCCCCCCC(=O)N[C@H]1C[C@@H](O)[C@@H](NCCN)NC(=O)[C@@H]2[C@@H](O)CCN2C(=O)[C@H]([C@H](O)CCN)NC(=O)[C@H]([C@H](O)[C@@H](O)c2ccc(O)cc2)NC(=O)[C@@H]2C[C@@H](O)CN2C(=O)[C@H]([C@@H](C)O)NC1=O [CASPOFUNGIN]
Candida orthopsilosis [1]
  MIC: 1 µg/mL (≈ 0.915 µM)
Candida parapsilosis [2]
  Activity: inactive
Candida metapsilosis [3]
  MIC: 2 µg/mL (≈ 1.83 µM)
Candida parapsilosis [4]
  Activity: 8 µg/mL
Candida orthopsilosis [5]
  MIC: 1 µg/mL (≈ 0.915 µM)
Candida orthopsilosis [6]
  MIC: 2 µg/mL (≈ 1.83 µM)
Candida tropicalis [7]
  Activity: 8 µg/mL
Candida orthopsilosis [8]
  MIC: 2 µg/mL (≈ 1.83 µM)
Candida tropicalis [9]
  Activity: 8 µg/mL
Candida metapsilosis [10]
  Activity: Active
Candida orthopsilosis [11]
  Activity: 32 µg/mL
Candida parapsilosis [12]
  Activity: 16 µg/mL
Candida tropicalis [13]
  Activity: Active
Candida metapsilosis [14]
  MIC: 2 µg/mL (≈ 1.83 µM)
Candida parapsilosis [15]
  MIC: 2 µg/mL (≈ 1.83 µM)
Candida albicans
  Activity: Active
Candida parapsilosis [16]
  Activity: inactive
Candida orthopsilosis [17]
  Activity: 32 µg/mL
Candida parapsilosis [18]
  Activity: Active
Candida parapsilosis [19]
  MIC: 2 µg/mL (≈ 1.83 µM)
Candida metapsilosis [20]
  MIC: 2 µg/mL (≈ 1.83 µM)
Candida metapsilosis [21]
  Activity: inactive
Candida metapsilosis [22]
  Activity: 16 µg/mL
Candida orthopsilosis [23]
  MIC: 2 µg/mL (≈ 1.83 µM)
